# Measured values as given in ChEMBL document CHEMBL4014270, “Aedes aegypti Larvicidal Sesquiterpene Alkaloids from Maytenus oblongata” (J Nat Prod, 2017).
# Tests used:
# MRC5 [1] = assay: Cytotoxicity against human MRC5 cells assessed as mortality at 1 ug/ml relative to control; assay type: cell-based
# In short: (§1)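 MRC5 cells (normal lung tissue from a fetus), exposed to the test material at 1 or 10 μg/mL, with mortality scored against control. The method follows a previously published cytotoxicity procedure, with docetaxel as positive control.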
# MRC5 [2] = assay: Cytotoxicity against human MRC5 cells assessed as mortality at 10 ug/ml relative to control; assay type: cell-based; in short: as §1
# Aedes aegypti [3] = assay: Larvicidal activity against Aedes aegypti Paea assessed as mortality after 24 hrs by tube assay; assay type: functional; conditions: read-out: LD50 (the source's name)
# In short: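 Tube assay on late third- or early fourth-instar larvae of the insecticide-susceptible Paea strain, kept at 28 ± 2 °C and 80 ± 20% RH. Compound in ethanol was added at five concentrations from 1 to 10 μg/mL, 10 tubes of 5 larvae each, in distilled water, with ethanol controls.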
# Aedes aegypti [4] = assay: Larvicidal activity against Aedes aegypti Cayenne assessed as mortality at 50 ug/ml after 24 hrs by tube assay relative to control; assay type: functional
# Aedes aegypti [5] = assay: Larvicidal activity against Aedes aegypti Paea assessed as mortality at 50 ug/ml after 24 hrs by tube assay relative to control; assay type: functional
SMILES,mortality (MRC5 [1]) [%],mortality (MRC5 [2]) [%],LC50 (Aedes aegypti [3]) [µM],mortality at 50 µg/mL (Aedes aegypti [4]) [%],mortality at 50 µg/mL (Aedes aegypti [5]) [%]
C[C@H]1C(=O)CC[C@@H]2[C@]1(C)CC[C@H]1[C@@]2(C)C[C@H](O)[C@@]2(C)[C@@H]3CC(C)(C)CC[C@]3(C)[C@@H](O)C[C@]12C,16,48,> 10,,
CC(=O)OC[C@]12[C@H](OC(C)=O)[C@H](OC(C)=O)[C@H]3OC(=O)C(C)(O)CCc4ncccc4C(=O)OC[C@@]4(C)O[C@@]1([C@H]3C)[C@@H](OC(C)=O)[C@@H]4C(=O)[C@@H]2OC(C)=O (stereo partly drawn),24,38,> 10,,
CC(=O)OC[C@]12[C@H](OC(=O)c3ccccc3)[C@H](OC(C)=O)[C@H]3OC(=O)C(C)(O)CCc4ncccc4C(=O)OC[C@@]4(C)O[C@@]1([C@H]3C)[C@@H](OC(C)=O)[C@@H]4C(=O)[C@@H]2OC(C)=O (stereo partly drawn),15,15,9.4,,
CC(=O)OC[C@]12[C@H](OC(C)=O)[C@H](OC(=O)c3ccccc3)[C@H]3OC(=O)C(C)(O)CCc4ccncc4C(=O)OC[C@@]4(C)O[C@@]1([C@H]3C)[C@@H](OC(C)=O)[C@@H]4[C@@H](OC(C)=O)[C@@H]2OC(C)=O (stereo partly drawn),15,17,> 10,,
CC(=O)OC[C@]12[C@H](OC(=O)c3ccccc3)[C@H](OC(=O)c3ccccc3)[C@H]3OC(=O)C(C)(O)CCc4ncccc4C(=O)OC[C@@]4(C)O[C@@]1([C@H]3C)[C@@H](OC(C)=O)[C@@H]4C(=O)[C@@H]2OC(C)=O (stereo partly drawn),18,21,2.7,,
CC1(C)[C@H](C(=O)O[C@H](C#N)c2cccc(Oc3ccccc3)c2)[C@@H]1C=C(Br)Br [DELTAMETHRIN],,,,26,100
CC(=O)O[C@@]12CO[C@@H]1C[C@H](O)[C@@]1(C)C(=O)[C@H](O)C3=C(C)[C@@H](OC(=O)[C@H](O)[C@@H](NC(=O)OC(C)(C)C)c4ccccc4)C[C@@](O)([C@@H](OC(=O)c4ccccc4)[C@H]21)C3(C)C [DOCETAXEL ANHYDROUS],0.0005,,,,
